# The list is not random: actives were taken first. Their share in the collection is about 4.7%.
# MT1-MMP act inh: MT1-MMP (human) activation inhibition | P50281 | HT1080 RFP-PRO-GFP cells, GFP/RFP ratio fluorescence, overnight; percent of plate control window, DMSO zero | GFP/RFP ratio change, % at 20 µM | 0.061% of 360,000 active | AID 651647;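 active = GFP/RFP ratio change of at least 30% with cell ATP level not reduced by more than half and red fluorescence within 50% of control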
#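 Assay system – RFP-PRO-GFP reporter HT1080 cells · Compound dosing – single dose of 20 µM compound, 1% DMSO final · Incubation – overnight compound exposure at 37 °C · Measure – GFP/RFP fluorescence ratio · Benchmarks – DMSO wells and RFP-L50D-GFP cells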
# ADAM10 inh: ADAM10 inhibition, QFRET primary screen; AID 720582; 0.62% of 370,000 active; O14672; inhibition, % at 7 µM; recombinant ADAM10, EDANS/DABCYL FRET peptide cleavage, 3 h;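 active = inhibition above a per-campaign cutoff equal to the mean of compounds falling between control-based bounds plus 3 SD, cut at about 20% in these data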;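 note: 0% = DMSO wells while the 100% control is not disclosed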
# Target sequence (O14672 214-748 limits assumed): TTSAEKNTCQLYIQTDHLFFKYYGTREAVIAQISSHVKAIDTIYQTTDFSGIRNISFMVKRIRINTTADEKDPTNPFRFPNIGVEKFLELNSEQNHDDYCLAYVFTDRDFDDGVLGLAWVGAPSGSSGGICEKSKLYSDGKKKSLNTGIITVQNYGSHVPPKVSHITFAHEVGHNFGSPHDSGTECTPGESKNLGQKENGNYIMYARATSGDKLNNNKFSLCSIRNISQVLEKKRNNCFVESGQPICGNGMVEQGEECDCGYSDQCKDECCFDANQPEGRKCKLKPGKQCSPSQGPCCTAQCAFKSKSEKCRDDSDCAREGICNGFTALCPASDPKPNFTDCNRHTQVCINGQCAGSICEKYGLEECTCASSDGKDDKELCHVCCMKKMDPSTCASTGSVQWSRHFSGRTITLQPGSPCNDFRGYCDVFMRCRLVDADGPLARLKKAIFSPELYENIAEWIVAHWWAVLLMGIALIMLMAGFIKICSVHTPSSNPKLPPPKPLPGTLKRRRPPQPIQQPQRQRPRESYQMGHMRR
# SKN-1 block: blocks SKN-1 activity in C. elegans; C. elegans VP596 Pgst-4::GFP/RFP ratio, acrylamide-induced, 24 h; inhibition, % at 21.8 µM; 0.49% of 360,000 active;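 active = interference check ratio from 0.5 to 1.5 plus GFP to RFP signal ratio inhibition reaching or exceeding a fixed threshold, cut at about 30% in these data, passing the limit was not always enough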
# GRIN3A LBD mod: modulators (binders) of human NR3A ligand-binding domain | NR3A LBD differential scanning fluorimetry, Tm shift; 0% = protein alone, 100% = glycine-bound protein | AID 1259313 | Tm shift relative to glycine control, % at 25 µM | 2.5% of 340,000 active;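 active = melting temperature shift of at least 10% of the positive control shift, at one fixed dose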
# ADAM17 inh: inhibitors of human ADAM17. P78536. recombinant ADAM17, EDANS/DABCYL FRET peptide cleavage. inhibition, % at 6.95 µM. 0.83% of 370,000 active. AID 720648;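 active = inhibition above the mean of compounds lying between control limits plus 3 SD, set per campaign, cut at about 8.5% in these data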;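 note: 0% = DMSO-only wells as the low control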
# MPTP block: inhibitors of mitochondrial permeability transition pore. isolated mouse mitochondria, Ca2+ swelling absorbance, 30 min. inhibition, % at 10 µM. 1.4% of 360,000 active. AID 602449;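 active = inhibition of 50% or more, scaled per plate between neutral and stimulator controls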;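 note: 0% = DMSO wells given calcium and 100% = 1 mM EGTA wells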
# ADAM10 confirm: human ADAM10 inhibition, confirmation; shares compounds with ADAM10 inh; ADAM10 QFRET peptide cleavage, EDANS fluorescence; inhibition, % at 6.95 µM; 1% of 2,100 active; AID 743208;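 active = inhibition above about 20% chosen separately for each screening run, limit read from the data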;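 note: 0% = DMSO wells and 100% = marimastat wells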
# ADAM17 ctr: ADAM17 inhibition, counter-screen for ADAM10 exosite hits | 0.5% of 2,100 active | ADAM17 QFRET peptide cleavage, EDANS fluorescence | inhibition, % at 6.95 µM | shares compounds with ADAM10 inh;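 active = mean triplicate inhibition above the solvent-only control wells' mean plus 3 SD, cut at about 12% in these data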;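 note: 0% = DMSO wells and 100% = marimastat wells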
# ADAM10 counter: inhibits human ADAM10 in ADAM17 exosite counter-screen | recombinant ADAM10, EDANS/DABCYL FRET peptide cleavage, 3 h | shares compounds with ADAM17 inh | 47% of 2,900 active | inhibition, % at 6.95 µM;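 active = mean inhibition over the triplicate runs exceeds the activity threshold set in the earlier primary screen, cut at about 20% in these data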;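 note: 0% = DMSO wells and 100% = marimastat wells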
# ADAM17 confirm: confirmation of inhibitors of human ADAM17 | shares compounds with ADAM17 inh | recombinant ADAM17, EDANS/DABCYL QFRET peptide cleavage | inhibition, % at 6.95 µM | 65% of 2,900 active | AID 743257;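 active = mean inhibition across replicates above the hit cutoff set in the primary screen, cut at about 8.5% in these data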;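 note: 0% = DMSO wells and 100% = marimastat wells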
# * = called active by the depositor; . = no result given.
SMILES,MT1-MMP act inh,ADAM10 inh,SKN-1 block,GRIN3A LBD mod,ADAM17 inh,MPTP block,ADAM10 confirm,ADAM17 ctr,ADAM10 counter,ADAM17 confirm
COC(=O)[C@H](CC(C)C)N(CCCc1cn(Cc2ccc(C)cc2)nn1)S(=O)(=O)c1ccccc1Br,.,23*,.,.,13*,.,5,2,24*,16*
OCC[C@H]1C[C@@H](O)[C@H](O)[C@@]2(OCc3ccccc32)O1,-3,3,0,0,-3,0,.,.,.,.
Cc1ccc(C(=O)Oc2cccc(NC(=O)c3ccccc3)c2)cc1C,1,25*,7,2,13*,-1,9,2,24*,14*
O=C(Nc1ccccc1)OCc1cc(-c2ccccc2Cl)on1,-2,27*,7,-3,9.0*,-1,9,3,36*,17*
CN(c1cccc(NS(=O)(=O)c2cccc([N+](=O)[O-])c2)c1)S(C)(=O)=O,0,4,1,5,0,0,.,.,.,.
Cc1ccccc1N=C1SC(CC(=O)Nc2ccc3ccccc3c2)C(=O)N1Cc1ccccn1 (configuration not stated),-25,39*,8,22*,15*,-6,11,3,37*,22*
COc1ccc(CNC(=O)C(C)NCc2ccc(S(N)(=O)=O)cc2)cc1 (configuration not stated),-1,-1,6,1,-3,-1,.,.,.,.
O=[N+]([O-])c1ccc(NCCCO)c(S(=O)(=O)N2CCOCC2)c1,-1,6,14,0,1,1,.,.,.,.
Cc1cccc(-n2ncc3c2CCCC3NC(=O)c2ccc[n+]([O-])c2)c1C (configuration not stated),1,0,-5,-2,1,0,.,.,.,.
Cc1ccc(S(=O)(=O)N2CCOCC2)cc1NC(=O)COC(=O)CSc1ccc(Br)cc1C,0,21*,-17,-10,13*,2,0,0,20*,11*
COC(=O)[C@@]1(Cc2ccc(F)cc2)[C@H]2c3cc(C(=O)N(C)C)n(Cc4ccc(OC)c(OC)c4)c3C[C@H]2CN1C(=O)c1ccccc1,.,8,.,0,2,.,.,.,.,.
COc1ccc(CNC(=O)CC(C)c2ccccc2)cc1 (configuration not stated),-2,-13,6,-2,-7,0,.,.,.,.
O=C(NNC(=O)c1ccccn1)c1cccc([N+](=O)[O-])c1,7,3,5,2,-3,-1,.,.,.,.
S=C(Nc1ccccc1Cl)Nc1ccc(Cl)cc1Cl,1,2,-10,0,0,14,.,.,.,.
O=C(c1ccc(Cl)cc1Cl)N1CCOCC1,1,-5,4,0,-3,-2,.,.,.,.
Cc1ccc(C)c(N2CCN(S(=O)(=O)c3ccc4c(c3)NC(=O)CS4)CC2)c1,-21,20*,1,-9,12*,0,8,2,34*,18*
C=CC[C@@H](CC(=O)N(CCO)Cc1ccccc1)C(=O)NC[C@H](OC(=O)[C@@H](CC=C)Cc1ccc(F)cc1)c1ccccc1,-35,26*,9,-5,13*,0,7,2,34*,19*
Cc1ccc(S(=O)(=O)Nc2ccc(SC(F)F)cc2)c(C)c1,2,27*,-3,-7,11*,7,3,2,23*,11*
C=C(C)COc1ccc(-c2ncncc2-c2ccc(Br)cc2)c(O)c1,2,5,-6,0,1,-1,.,.,.,.
O=C(CSc1nnc(SCc2cccc3ccccc23)s1)Nc1ccc(S(=O)(=O)Nc2nccs2)cc1,.,35*,.,.,11*,.,7,2,26*,11*
CCOC(=O)C1=CNS(=O)(=O)NC1c1ccc(C#N)cc1 (configuration not stated),1,-195,-11,-1,-44,1,.,.,.,.
COc1ccc(C(=O)NN2CCCCC2)cc1OC,6,8,6,-1,-2,-1,.,.,.,.
Cc1nonc1C1CCCN1Cc1cn[nH]c1-c1ccc(-c2ccccc2)cc1 (configuration not stated),-5,33*,3,-3,17*,5,8,3,30*,19*
CCOc1cccc(-c2c(C(=O)N/N=C/c3c(F)cccc3Cl)nnn2-c2nonc2N)c1,-7,1,-15,5,1,-2,.,.,.,.
COc1ccc(C)cc1-n1nnnc1SCc1csc(C)n1,0,-6,11,1,3,1,.,.,.,.
CCc1nc2ccc(C(=O)Nc3cccc(NS(C)(=O)=O)c3)cn2c1N(CC)Cc1cccc(Br)c1,1,36*,3,.,15*,2,9,3,23*,13*
CCN(CC)c1ccc(NC(=O)COC(=O)CSc2ccc(Br)cc2C)cc1,8,26*,4,-5,20*,-2,13,6,41*,23*
C[C@H](NC(=O)c1nc[nH]c1C(=O)N[C@@H](CCCCNC(=O)OC(C)(C)C)C(=O)OC(C)(C)C)C(=O)OCc1ccccc1,-7,29*,-5,-6,15*,2,6,1,42*,23*
Cc1ccc(OC(C)C(=O)Nc2ccc(C)c(S(=O)(=O)Nc3ccc(C)cc3C)c2)cc1 (configuration not stated),-14,24*,2,12*,12*,18,10,3,28*,15*
